According to the EternaBench riboswitch data:

Tested on: MS2 coat protein
Experiment: apparent Kd, MS2 coat protein; higher = weaker binding; RNA-MaP array; tryptophan 2.4 mM where present
Method in brief: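 The titrant was SNAP-549-labelled MS2 coat protein, run from 0.7 or 1.5 nM in doubling steps to 3 µM. It was applied to designs transcribed by stalled E. coli RNA polymerase on Illumina sequencing-chip clusters, without ligand first and then with constant ligand, in 100 mM Tris-HCl pH 7.5, 80 mM KCl, 4 mM MgCl2, BSA, DTT, yeast tRNA and Tween-20. The apparent Kd is the median of filtered per-cluster binding-curve fits, with green signal normalised to red-channel RNA signal and control-cluster median Fmax.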

[1] = designed as: OFF switch for tryptophan, no ligand
[2] = ligand present: tryptophan, designed as: OFF switch for tryptophan
[3] = designed as: ON switch for tryptophan, no ligand
[4] = ligand present: tryptophan, designed as: ON switch for tryptophan

## ACGGAGAUGUCGGCCGCCACUGAACUCAUGUUCAACAUGAGGAUCACCCAUGUACCUUAGUUUAUCAGGACCGGGACAUAUACGA
[1]
  apparent Kd: 116 nM
[2]
  apparent Kd: 48.1 nM

## GGCACAUAGUCGGCCGCCACUAGAAUAAGAAGGGAAAACAUGAGGAUCACCCAUGUAAAAGGGACUAGGACCGGGACUAUGUGCC
[1]
  apparent Kd: 13.9 nM
[2]
  apparent Kd: 13 nM

## CGAAUAUAGACGGCCGCCACUCUACAAACAUGAGGAUCACCCAUGUUCACAUAGAGGAAACUCAUGAGGACCGGGUCAUAGGCUU
[3]
  apparent Kd: 23.4 nM
[4]
  apparent Kd: 20 nM

## UACUUGCUGACGGCCGCCACUAGAACAUGAGGAUCACCCAUGUACCCGGUCCUAAUCCUCAUGACUAGGACCGGGUCAGCAAGAU
[1]
  apparent Kd: 22.4 nM
[2]
  apparent Kd: 21.5 nM

## UAUCGUCAGACGGCCGCCACUAGAACAUGAGGAUCACCCAUGUACCCGGUCCAUUCCUCAUUAACUAGGACCGGGUCUGACGAAU
[1]
  apparent Kd: 125 nM
[2]
  apparent Kd: 30.2 nM

## UGUAGUACCAGACAUGAGGAUCACCCAUGUCGAGGACCGGUACGGCCGCCACUCGGCAGUUUGCGUCCUCAGGUACUCCGGGUAA
[1]
  apparent Kd: 13 nM
[2]
  apparent Kd: 15 nM

## UACAUGAGGAUCACCCAUGUCCCAUGUGAACGAGGACCGGUACGGCCGCCACUCGAAUAAGGCGGCACAUGAGGAUCACCCACAU
[3]
  apparent Kd: 284 nM
[4]
  apparent Kd: 712 nM

## AGUAUUGGAAACAGUACUAGUGAUCCGGUCCGAGGACCGGUACGGCCGCCACUCGAUUUAAAUAAACAUGAGGAUCACCCAUGUA
[1]
  apparent Kd: 13.8 nM
[2]
  apparent Kd: 25.2 nM

## UGUCAGCGAAAGUUGACAUGCAGUGCCGGUCGAGGACCGGUACGGCCGCCACUCGAUCUCUCGUACAUGAGGAUCACCCAUGUCG
[3]
  apparent Kd: 13.4 nM
[4]
  apparent Kd: 13.8 nM

## GAGUAGAAGACGGCCGCCACUAAACAUGAGGAUCACCCAUGUCGUGAUCCGUUACCUAGAGUAGAUAGGACCGGGUCAUAUAGUC
[1]
  apparent Kd: 30.4 nM
[2]
  apparent Kd: 30.9 nM

## AACAUACAAUAAUAGGUGGAUAUAAGGCGGCGAGGACCGGUACGGCCGCCACUCGCGUACAUGAGGAUCACCCAUGUCUGAAACU
[3]
  apparent Kd: 23.2 nM
[4]
  apparent Kd: 28.1 nM

## UAAUAAGUGCCGGUUCUCAGAUCCUCAUGUCGAGGACCGGUACGGCCGCCACUCGAAACAUGAGGAUCACCCAUGUAAUAAUAAU
[1]
  apparent Kd: 51.8 nM
[2]
  apparent Kd: 34.1 nM

## UUUGACGGCGAUCUGGGUUUACCAGAUCGGCGAGGACCGGUACGGCCGCCACUCGUGUUUCUUUGACAUGAGGAUCACCCAUGUA
[3]
  apparent Kd: 39.1 nM
[4]
  apparent Kd: 18.4 nM

## GAUCGACAAAACGUCUAGGAAAACUAGACGCGAGGACCGGUACGGCCGCCACUCGUCCUCACAUGAGGAUCACCCAUGUACGAUC
[1]
  apparent Kd: 31.5 nM
[2]
  apparent Kd: 177 nM

## UAUCGUCAGACGGCCGCCACUAGAACAUGAGGAUCACCCAUGUACGGCCGCCCGGUAUGGGUGUCUAGGACCGGGUCUGACGAAU
[1]
  apparent Kd: 30.4 nM
[2]
  apparent Kd: 39 nM

## AAACAUGAGGAUCACCCAUGUCCUCCUGUCCGAGGACCGGUACGGCCGCCACUCGGUUCUCGGGAGGAUGGUCAAAGACUAUCCA
[3]
  apparent Kd: 290 nM
[4]
  apparent Kd: 253 nM

## GGGCGCGUGGACCGGCGUGCUCCGCUCCGUCGAGGACCGGUACGGCCGCCACUCGACAUGAGGAUCACCCAUGUGUGAGCUCGCG
[1]
  apparent Kd: 55.2 nM
[2]
  apparent Kd: 281 nM

## AGCCACUCGAGUGAUCCUCACGAGUGGCUACGAGGACCGGUACGGCCGCCACUCGAAUUAACAUGAGGAUCACCCAUGUAAUAAU
[3]
  apparent Kd: 152 nM
[4]
  apparent Kd: 39.6 nM

## AUAACAUGAGGAUCACCCAUGUAUUGGUUACGAGGACCGGUACGGCCGCCACUCGUAUUAUAGUGGUAUUUUGUUUAUAUGAUAA
[3]
  apparent Kd: 12.6 nM
[4]
  apparent Kd: 14.1 nM

## GAUUAAACAUGAGGAUCACCCAUGUAUAUACGAGGACCGGUACGGCCGCCACUCGUAAACGAGUAUCCUCGAAUAAACAUGAUAA
[3]
  apparent Kd: 134 nM
[4]
  apparent Kd: 42.7 nM

## CUACAUUUGUAGAAACCGGUCAACAUUAUUCGAGGACCGGUACGGCCGCCACUCGUAUAUUUUAAUACAUGAGGAUCACCCAUGU
[3]
  apparent Kd: 11.6 nM
[4]
  apparent Kd: 12.1 nM

## UUAUAAGUACCGGUCCUCAGAUCCUCAUGACGAGGACCGGUACGGCCGCCACUCGAAACAUGAGGAUCACCCAUGUAAUAAUAAU
[1]
  apparent Kd: 24.2 nM
[2]
  apparent Kd: 21.5 nM
